Results: ChEMBL document CHEMBL3525999, “In vivo biliary clearance should be predicted by intrinsic biliary clearance in sandwich-cultured hepatocytes” (Drug Metab Dispos, 2012)

Key:
Hepatocyte = experiment: Drug uptake in sandwich cultured Sprague-Dawley rat hepatocytes by LC-MS/MS analysis; type: ADME, cell-based
Outline: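 Hepatocytes came from male Sprague-Dawley rats by two-step collagenase perfusion (viability >90%). They were seeded at 5 × 10^5 cells/well on collagen, overlaid with Matrigel 0.25 mg/mL on day 2, and cultured 72 h. Cells were preincubated 10 min at 37°C in HBSS or Ca2+/Mg2+-free HBSS with 1 mmol/L EGTA. Substrate (0.5 or 1 μmol/L) was incubated 15 min. Cells were then rinsed ice-cold, lysed in Triton X-100, and analyzed by LC-MS/MS, normalized to BCA protein. n = 3.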

[1] = Unbound fraction in Sprague-Dawley rat plasma at 100 uM by equilibrium dialysis method
[2] = In vivo intrinsic biliary clearance in iv dosed Sprague-Dawley rat by LC-MS/MS analysis; type: ADME, organism-based, Bile
[3] = Drug uptake in iv dosed Sprague-Dawley rat liver after 5 hrs by LC-MS/MS analysis; type: ADME, organism-based; conditions: read-out: Drug uptake
Outline: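 Rats (9 weeks old) were anesthetized with isoflurane, and the femoral vein and common bile duct were cannulated; animals were held in Bollman cages. Compound (1 mg/mL in saline, or in saline:dimethylacetamide 1:1) was infused IV at 0.2 mL/h to reach steady-state plasma levels. Livers were taken 5 h after infusion start, extracted with acetonitrile containing internal standard, and analyzed by LC-MS/MS. n = 5.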

[4] = In vivo apparent biliary clearance in iv dosed Sprague-Dawley rat by LC-MS/MS analysis; type: ADME, organism-based, Bile
[5] = Biliary excretion in Eisai hyperbilirubinemic mutant rat at 20 mg/kg, iv administered as single dose by HPLC analysis; type: ADME, organism-based; design: dose 20 mg/kg, route intravenous; conditions: bile, read-out: Drug excretion
[6] = Total clearance in Eisai hyperbilirubinemic mutant rat at 20 mg/kg, iv administered as single dose by HPLC analysis; type: ADME, organism-based; design: dose 20 mg/kg, route intravenous; conditions: in vivo
[7] = Biliary excretion in rat; type: ADME; conditions: bile, read-out: Drug excretion
[8] = Total clearance in rat; type: ADME, organism-based; conditions: in vivo

SMILES	Drug uptake (Hepatocyte)	fraction unbound at 100 µM [1]	CL [2]	concentration at 5 h [3]	CL(app) [4]	dose excreted [5]	clearance [6]	dose excreted [7]	clearance [8]
CO[C@@]1(NC(=O)CSCC#N)C(=O)N2C(C(=O)O)=C(CSc3nnnn3C)CS[C@@H]21 [CEFMETAZOLE]	11.4 µmol/L	0.738	3.57 mL/min/kg	5.1 µM	6.22 mL/min/kg	–	–	–	–
Cc1cc(O)c(C(=O)N[C@@H](C(=O)N[C@@H]2C(=O)N3C(C(=O)O)=C(CSc4nnnn4C)CS[C@H]23)c2ccc(O)cc2)cn1 [CEFPIRAMIDE]	1 µmol/L	0.158	3.357 mL/min/kg	2.6 µM	4.72 mL/min/kg	57.8%	8.15 mL/min/kg	–	–
CC(C)c1nc(N(C)S(C)(=O)=O)nc(-c2ccc(F)cc2)c1/C=C/[C@@H](O)C[C@@H](O)CC(=O)O [ROSUVASTATIN]	11.8 µmol/L	0.035	2.505 mL/min/kg	7.1 µM	24.17 mL/min/kg	–	–	–	–
CC[C@H](C)C(=O)O[C@H]1C[C@H](O)C=C2C=C[C@H](C)[C@H](CC[C@@H](O)C[C@@H](O)CC(=O)O)[C@H]21 [PRAVASTATIN]	1.9 µmol/L	0.705	6.723 mL/min/kg	1.9 µM	27.4 mL/min/kg	–	–	–	–
CCN1CCN(C(=O)N[C@@H](C(=O)N[C@@H]2C(=O)N3C(C(=O)O)=C(CSc4nnnn4C)CS[C@H]23)c2ccc(O)cc2)C(=O)C1=O [CEFOPERAZONE]	2.6 µmol/L	–	–	2.5 µM	–	–	–	–	–
CCCCC(=O)N(Cc1ccc(-c2ccccc2-c2nnn[nH]2)cc1)[C@H](C(=O)O)C(C)C	17.5 µmol/L	0.003	1.18 mL/min/kg	17.4 µM	3.5 mL/min/kg	–	–	–	–
CCCc1nc(C(C)(C)O)c(C(=O)O)n1Cc1ccc(-c2ccccc2-c2nnn[nH]2)cc1 [OLMESARTAN]	26 µmol/L	0.01	1.11 mL/min/kg	19.1 µM	2.8 mL/min/kg	–	–	–	–
CC[C@@]1(O)C(=O)OCc2c1cc1n(c2=O)Cc2cc3c(CN(C)C)c(O)ccc3nc2-1 [TOPOTECAN]	3.3 µmol/L	0.747	0.458 mL/min/kg	6.9 µM	5.3 mL/min/kg	–	–	13.2%	40.1 mL/min/kg
